TAAR1 ag – agonists of human TAAR1 | CHO RD-HGA16 TAAR1, Fluo-8 calcium fluorescence; vehicle wells 0%, saturating PEA agonist 100% | activation, % at 3 µM | 0.99% of 360,000 active;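 active = activation above the mean activation of all test compounds in the run plus 3 SD, cut at about 38% in these data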
Target sequence (Q96RJ0 whole entry, looked up): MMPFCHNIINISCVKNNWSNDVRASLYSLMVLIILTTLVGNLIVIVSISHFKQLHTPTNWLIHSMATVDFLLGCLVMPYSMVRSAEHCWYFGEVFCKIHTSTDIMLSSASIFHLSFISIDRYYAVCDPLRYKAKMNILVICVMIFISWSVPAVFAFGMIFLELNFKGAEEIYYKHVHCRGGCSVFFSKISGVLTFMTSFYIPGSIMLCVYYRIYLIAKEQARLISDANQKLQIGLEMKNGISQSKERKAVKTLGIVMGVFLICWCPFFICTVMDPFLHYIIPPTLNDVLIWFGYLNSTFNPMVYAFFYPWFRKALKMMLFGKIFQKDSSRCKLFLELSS
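System: CHO-derived RD-HGA16 cells with stable Gα16 and human TAAR1 / Times: 17-24 h plating, Fluo-8 75 min 37 °C, 30 min RT / Technique: calcium-sensitive Fluo-8 signal, excitation 470-495, emission 515-575 nm / Measure: % activation relative to PEA EC100 response / Benchmarks: DMSO and PEA EC100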
CHRM1 PAM – potentiates human M1 receptor response to acetylcholine | 0.088% of 360,000 active | CHO-K1 hM1, Fluo-8 calcium fluorescence, ACh EC20; 0% = ACh EC20, 100% = maximal ACh | P11229 | activation, % at 3 µM; in the data active = activation above about 19%, passing the limit was not always enough
CHRM1 antagonist – human CHRM1 antagonism; P11229; CHO-K1 hM1, Fluo-8 calcium fluorescence, ACh EC80 antagonist; inhibition, % at 3 µM; 1.3% of 360,000 active; AID 588852;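 active = percent inhibition above its own plate's cutoff, namely the mean of that plate's compound wells plus 3 SD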;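 note: peak over basal fluorescence ratio during 140 s after agonist addition; 0% = ACh EC80 plus DMSO and 100% = DMSO alone without agonist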
TAAR1 antag – antagonists of human TAAR1; AID 624466; Q96RJ0; inhibition, % at 3 µM; 1.5% of 360,000 active; CHO RD-HGA16 TAAR1, Fluo-8 calcium fluorescence, antagonist;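 active = inhibition above a per-plate cutoff, the mean inhibition of test compounds on that plate plus 3 SD, cut at about 49% in these data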;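 note: 0% = DMSO plus EC80 beta-PEA response and 100% = DMSO alone without agonist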
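Test system – hTAAR1-expressing CHO RD-HGA16 cells, Gα16-coupled · Reagent – β-PEA at EC80 concentration, post-compound challenge · Compound dosing – 3 µM, single point · Timing – 140 s kinetic read after compound, 140 s after agonist · Detection – Fluo-8 intracellular calcium dye fluorescence, real-time kinetic reads · Control set – DMSO and EC80 PEA controls · Repeats – n of 1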
M1 ag – agonists of human M1 muscarinic receptor; P11229; CHO-K1 hM1, Fluo-8 calcium fluorescence, agonist mode; 0% DMSO, 100% acetylcholine EC100; activation, % at 3 µM; 0.33% of 360,000 active;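 active = activation above the run's mean compound activation plus 3 SD, cut at about 16% in these data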;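 note: peak over basal fluorescence ratio within a 140 s kinetic read after compound addition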
Active calls of the source: *; nt = no result given. Compounds with a hit are over-represented: about 3.4% of the library has one in this group of screens.

SMILES	TAAR1 ag	CHRM1 PAM	CHRM1 antagonist	TAAR1 antag	M1 ag
C=CCCC1CN(Cc2ccc(OC)cc2)S(=O)(=O)c2c(NCc3cc(OC)c(OC)c(OC)c3)cccc2O1 (stereo unspecified)	-1	nt	nt	31	nt
CCc1nc2c(OCc3ccc(Cl)cc3)cccn2c1N(C)C(=O)c1ccc(C)cc1	-1	-22	19	-41	-10
CCOc1cccc(NC(=O)c2ccc(S(=O)(=O)N(C)C)cc2)c1	3	-4	3	-8	-4
CC(OC(=O)c1ccc(Cl)nc1)C(=O)Nc1ccc(S(=O)(=O)N2CCCC2)cc1 (stereo unspecified)	0	-25	36*	-18	-7
CC(C)(C)C(=O)Nc1ccc(C(=O)N/N=C/c2ccccc2OC(=O)c2ccccc2)cc1	16	4	-1	53*	-2
CN(CC(=O)Nc1ccc(Cl)c(C(F)(F)F)c1)C(=O)Cc1n[nH]c(=O)c2ccccc12	14	-4	6	-11	-7
CCN(CC)c1ccc2c(-c3ccc(S(=O)(=O)O)cc3S(=O)(=O)[O-])c3ccc(=[N+](CC)CC)cc-3oc2c1	nt	-18	29	nt	86*
COC(=O)/C=C1\OCc2cccc(C)c21	0	nt	nt	-1	nt
CCOC(=O)N1CCC(NCCNC(=O)c2cccs2)CC1	11	-12	21	-9	31*
C[C@H](O)CNC(=O)c1[nH]cnc1C(=O)Nc1cccc(Cl)c1	2	-4	2	2	2
COc1ccc(-c2nc3ccc(Cl)cn3c2Cc2cccc(F)c2)cc1OC	0	-7	-4	-12	-3
O=S(=O)(c1ccc(C(F)(F)F)cc1)N1CCCc2nc(-c3ccc(F)cc3)ccc21	3	nt	nt	-16	nt
CC(C)n1nnnc1C1c2ccccc2C(=O)N1Cc1cccnc1 (stereo unspecified)	5	nt	nt	-21	nt
COc1ccc2sc(-c3ccc(SC)cc3)c(-c3ccc(O)cc3)c2c1	20	1	2	58*	-7
O=C(O)c1cc2ccccc2cc1Nc1ccccc1	3	12	-20	-34	-3
O=C(Nn1c(O)c(C=C2N=c3ccccc3=N2)sc1=S)c1ccc(Cl)cc1	12	4	-7	13	-1
CC(C)NC(=O)c1cccc2c(-c3ccc(F)c(F)c3)coc12	0	1	-9	-21	-4
COc1ccc(CN(C)C(=O)[C@H]2O[C@@H](n3ccc(N)nc3=O)[C@H](O)[C@@H]2O)cc1OC	0	-12	9	-25	-1
Cc1ccccc1NC(=O)c1ccc(C)c(S(=O)(=O)NCc2cccnc2)c1	10	10	-6	-2	22*
Cc1nc2ccccc2n1CCc1ccccc1	5	7	-6	-1	-5
Cc1nc2sccn2c(=O)c1S(=O)(=O)N1CCN(c2ccccc2F)CC1	1	-13	19	1	-2
CCOC(=O)N1CCC(NC(=O)c2cccs2)CC1	10	1	-14	12	-3
CC(=O)Nc1ccc(NC(=O)COC(=O)c2cc(S(=O)(=O)N3CCCC3)ccc2O)cc1	2	-15	30*	1	-1
CCN(Cc1ccccc1)S(=O)(=O)c1ccc(C(=O)N(CCCN(C)C)c2nc3cc(C)cc(C)c3s2)cc1	27	3	9	24	-7
COc1cc2c(cc1OC)-c1nnnn1C(C)(C)C2	4	11	-10	13	-3
SMILES	TAAR1 ag	CHRM1 PAM	CHRM1 antagonist	TAAR1 antag	M1 ag
C[C@H](CO)N1C[C@H](C)[C@H](CN(C)C(=O)Nc2cccc(F)c2)OCc2cnnn2CCCC1=O	2	nt	nt	4	nt
CC(=NO)C1CCC2C3CCC4=CC(=NO)CCC4(C)C3C(O)CC12C (stereo unspecified)	21	-13	19	67*	3
COC(=O)[C@]1(C)CCC[C@@]2(C)C3CC[C@]4(OC(C)=O)C[C@@]3(CCC21)CC4=O (stereo partly specified)	14	2	9	51*	9
O=C(CCC(=O)Nc1ccc(F)cc1)N/N=C/c1cccnc1	5	12	-13	-20	0
Cc1ccc(C(=O)NCCN2CCC(n3c(=O)[nH]c4ccccc43)CC2)cc1	4	nt	nt	-5	nt
O=C(CN1CCN(CCOCCO)CC1)N1c2ccccc2Sc2ccc(Cl)cc21	nt	-21	93*	nt	-6
COC(=O)C1=C(C)NC(C)=C(C(=O)OC)C1c1ccc(NC(C)=O)cc1	9	-5	-12	4	32*
COc1ccc2nc(SC(C)C(=O)NC3CCCC3)[nH]c2c1 (stereo unspecified)	-1	0	-2	-7	-3
Cc1[nH]c2ccccc2c1/C=N\NC(=O)c1ccco1	2	24*	-20	-17	1
S=C(NCCc1ccccc1)N1CCN(C23CC4CC(CC(C4)C2)C3)CC1	37*	-16	19	15	-8
O=c1[nH]nc2c3ccccc3occ1-2	3	nt	nt	-10	nt
CC(=O)c1ccc(OCCCOc2cccc3cccnc23)cc1	7	-17	12	4	-6
COc1ccc(OC)c(-c2csc(NC(=O)Cc3ccc(F)cc3)n2)c1	0	-3	-8	40	-8
Cc1cc(C)c(C#N)c(SCC(O)CS(=O)(=O)Cc2ccccc2)n1 (stereo unspecified)	14	8	-5	12	3
CCOc1ccc(NC(=S)N2CCC(C(=O)c3ccc(OC)cc3)CC2)cc1	-1	29*	-30	4	0
NCC(O)COCCC12CC3CC(CC(C3)C1)C2 (stereo unspecified)	12	7	-10	-5	-1
CCN(CC)c1ccc2cc(-c3nnc(-c4ccncc4)o3)c(=O)oc2c1	40*	-4	8	23	22*
CC1CCC(NC(=O)COc2ccc(C(=O)c3ccccc3)cc2)CC1 (stereo unspecified)	6	10	-17	30	-2
COc1cc(C(=O)OCC(=O)N2c3ccccc3NC(=O)C2(C)C)ccc1OCC(C)C	14	1	12	67*	7
Cc1nn(-c2ccccc2)c(C)c1NC(=O)COC(=O)c1ccc(Cl)c(S(N)(=O)=O)c1	13	-9	19	53*	-2
CN(C)C(CNC(=O)CN1C(=O)NC2(CCCC2)C1=O)c1ccccc1 (stereo unspecified)	11	-22	48*	-9	-8
CCc1ccc(N2C=C(C(=O)OC)C(c3ccc(OC)cc3)C(C#N)=C2N)cc1 (stereo unspecified)	-1	nt	nt	59*	nt
O=C(NCc1ccco1)c1cccc2c1C(=O)c1ccc(N3CCCC3)cc1S2(=O)=O	23	-12	13	53*	5

High-throughput results from PubChem.
